Test [1] concerns Rattus norvegicus. As to the kind of experiment: Diuretic activity in acute sodium loaded Wistar rat assessed as urine volume at 25 mg/kg, po measured for 0 to 5 hrs post drug dosing relative to urea. The format is functional. The procedure, abridged: (§1)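 Female Wistar rats (150–200 g), fasted 16 h. Drug in 1% saline given orally at 15 mL/kg; animals kept in individual metabolic cages with water ad libitum. Urine collected 0–5 h. Each test had vehicle and urea (1000 mg/kg) groups. Na⁺ and K⁺ measured by flame photometry, Cl⁻ by chloride analyzer. Group means for volume and each ion expressed as a ratio to the urea group.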

For test [2], the system named is Rattus norvegicus. The test is described as follows: Diuretic activity in acute sodium loaded Wistar rat assessed as chloride level in urine at 25 mg/kg, po measured for 0 to 5 hrs post drug dosing by chloride analyzer relative to urea. The format is functional. The procedure, abridged:
as §1

The subject of test [3] is Rattus norvegicus. As to the kind of experiment: Diuretic activity in acute sodium loaded Wistar rat assessed as sodium level in urine at 50 mg/kg, po measured for 0 to 5 hrs post drug dosing by flame photometer relative to urea. It counts as functional. The gist of the method:
as §1

Test [4] has as its system Rattus norvegicus. As to the kind of experiment: Diuretic activity in acute sodium loaded Wistar rat assessed as chloride level in urine at 50 mg/kg, po measured for 0 to 5 hrs post drug dosing by chloride analyzer relative to urea. The format is functional. The procedure, abridged: as §1
The subject of test [5] is Rattus norvegicus. The test is described as follows: Diuretic activity in acute sodium loaded Wistar rat assessed as sodium level in urine at 25 mg/kg, po measured for 0 to 5 hrs post drug dosing by flame photometer relative to urea. The format is functional. The procedure, abridged:
as §1

In test [6] the test system is Rattus norvegicus. The test is described as follows: Diuretic activity in acute sodium loaded Wistar rat assessed as potassium level in urine at 50 mg/kg, po measured for 0 to 5 hrs post drug dosing by flame photometer relative to urea. The format is functional. The gist of the method:
as §1

In test [7] the test system is Mus musculus. The test is described as follows: Antidepressant activity in CD-1 mouse at 25 mg/kg, ip administered 30 mins prior to tetrabenazine challenge measured after 30 mins by tetrabenazine assay. It counts as functional, organism-based. Also on record: dose 25 mg/kg.
Test [8] deals with Rattus norvegicus. The test is described as follows: Antihypertensive activity in spontaneous hypertensive rat assessed as drop in systolic blood pressure at 25 mg/kg, po administered at 0 hrs on days 1, 2 and 3 measured at 2 hrs after drug dose on day 3 by indirect tail-cuff method. The format is functional, Artery. The gist of the method: (§2)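 Spontaneously hypertensive rats, tail-cuff (indirect) systolic pressure. Pairs of rats held in a wire basket, conditioned 20 min in a 40 °C incubator. Each reading is the mean of 3–5 determinations. Rats had 2-week training for baseline; those below 175 mmHg were excluded. Oral dosing at 0 h on days 1–3 in groups of six, read before dosing and 2 h after the day-3 dose; paired t test.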

Test [9] deals with Rattus norvegicus. As to the kind of experiment: Diuretic activity in acute sodium loaded Wistar rat assessed as urine volume at 50 mg/kg, po measured for 0 to 5 hrs post drug dosing relative to urea. It counts as functional. The procedure, abridged:
as §1

In test [10] the test system is Rattus norvegicus. The test is described as follows: Diuretic activity in acute sodium loaded Wistar rat assessed as potassium level in urine at 25 mg/kg, po measured for 0 to 5 hrs post drug dosing by flame photometer relative to urea. The format is functional. The gist of the method:
as §1

Test [11] deals with Rattus norvegicus. As to the kind of experiment: Diuretic activity in acute sodium loaded Wistar rat assessed as chloride level in urine at 10 mg/kg, po measured for 0 to 5 hrs post drug dosing by chloride analyzer relative to urea. It counts as functional. The gist of the method:
as §1

In test [12] the test system is Rattus norvegicus. As to the kind of experiment: Diuretic activity in acute sodium loaded Wistar rat assessed as potassium level in urine at 2 mg/kg, po measured for 0 to 5 hrs post drug dosing by flame photometer relative to urea. The format is functional. The procedure, abridged:
as §1

Test [13] concerns Rattus norvegicus. As to the kind of experiment: Antihypertensive activity in spontaneous hypertensive rat assessed as drop in systolic blood pressure at 50 mg/kg, po administered at 0 hrs on days 1, 2 and 3 measured at 2 hrs after drug dose on day 3 by indirect tail-cuff method. The format is functional, Artery. The gist of the method:
as §2

Test [14] deals with Rattus norvegicus. As to the kind of experiment: Hypotensive activity in DOCA rat at 25 to 50 mg/kg, po. It counts as functional, organism-based.
The test system of test [15] is Rattus norvegicus. As to the kind of experiment: Diuretic activity in acute sodium loaded Wistar rat assessed as urine volume at 2 mg/kg, po measured for 0 to 5 hrs post drug dosing relative to urea. The format is functional. The procedure, abridged: as §1
The subject of test [16] is Rattus norvegicus. The test is described as follows: Diuretic activity in acute sodium loaded Wistar rat assessed as sodium level in urine at 5 mg/kg, po measured for 0 to 5 hrs post drug dosing by flame photometer relative to urea. The format is functional. The gist of the method: as §1
Test [17] relates to Rattus norvegicus. The test is described as follows: Diuretic activity in acute sodium loaded Wistar rat assessed as potassium level in urine at 10 mg/kg, po measured for 0 to 5 hrs post drug dosing by flame photometer relative to urea. The format is functional. The gist of the method:
as §1

In test [18] the test system is Canis familiaris. The test is described as follows: Diuretic activity in dog at 20 mg/kg, iv. The format is functional, organism-based. To be noted: Canis lupus familiaris, Urine. Details: dose 20 mg/kg.
Test [19] relates to Rattus norvegicus. The test is described as follows: Diuretic activity in acute sodium loaded Wistar rat assessed as urine volume at 10 mg/kg, po measured for 0 to 5 hrs post drug dosing relative to urea. It counts as functional. The procedure, abridged:
as §1

For test [20], the system named is Rattus norvegicus. As to the kind of experiment: Diuretic activity in acute sodium loaded Wistar rat assessed as urine volume at 5 mg/kg, po measured for 0 to 5 hrs post drug dosing relative to urea. The format is functional. The gist of the method:
as §1

Test [21] concerns Rattus norvegicus. As to the kind of experiment: Diuretic activity in acute sodium loaded Wistar rat assessed as chloride level in urine at 2 mg/kg, po measured for 0 to 5 hrs post drug dosing by chloride analyzer relative to urea. The format is functional. The gist of the method:
as §1

Test [22] relates to Rattus norvegicus. The test is described as follows: Diuretic activity in acute sodium loaded Wistar rat assessed as sodium level in urine at 10 mg/kg, po measured for 0 to 5 hrs post drug dosing by flame photometer relative to urea. It counts as functional. The gist of the method: as §1
Test [23] relates to Canis familiaris. The test is described as follows: Antihypertensive activity in acute anesthetized dog at 10 mg/kg, iv. The format is functional, organism-based. Details: dose 10 mg/kg. To be noted: Canis lupus familiaris.
For test [24], the system named is Rattus norvegicus. As to the kind of experiment: Diuretic activity in acute sodium loaded Wistar rat assessed as potassium level in urine at 5 mg/kg, po measured for 0 to 5 hrs post drug dosing by flame photometer relative to urea. The format is functional. The procedure, abridged: as §1
In test [25] the test system is Canis familiaris. As to the kind of experiment: Diuretic activity in dog at 1 to 50 mg/kg, po. The format is functional, organism-based. To be noted: Canis lupus familiaris, Urine.
For test [26], the system named is Rattus norvegicus. As to the kind of experiment: Diuretic activity in acute sodium loaded Wistar rat assessed as chloride level in urine at 5 mg/kg, po measured for 0 to 5 hrs post drug dosing by chloride analyzer relative to urea. It counts as functional. The procedure, abridged: as §1
Test [27] relates to Rattus norvegicus. The test is described as follows: Diuretic activity in acute sodium loaded Wistar rat assessed as sodium level in urine at 2 mg/kg, po measured for 0 to 5 hrs post drug dosing by flame photometer relative to urea. It counts as functional. The procedure, abridged: as §1
Test [28] has as its system Rhesus monkey. The test is described as follows: Diuretic activity in rhesus monkey at 10 to 20 mg/kg, po. It counts as functional, organism-based. To be noted: Macaca mulatta, Urine.
The test system of test [29] is Rattus norvegicus. The test is described as follows: Antihypertensive activity in spontaneous hypertensive rat assessed as drop in systolic blood pressure at 100 mg/kg, po administered at 0 hrs on days 1, 2 and 3 measured at 2 hrs after drug dose on day 3 by indirect tail-cuff method. The format is functional, Artery. The procedure, abridged:
as §2

Test [30] deals with Rattus norvegicus. As to the kind of experiment: Antihypertensive activity in spontaneous hypertensive rat assessed as drop in systolic blood pressure at 10 mg/kg, po administered at 0 hrs on days 1, 2 and 3 measured at 2 hrs after drug dose on day 3 by indirect tail-cuff method. The format is functional, Artery. The procedure, abridged:
as §2

Active and inactive are the calls of the source. No cut-off for these calls is given here.

As to `O=[N+]([O-])c1ccc(SN2CCC3(CC2)OC(c2ccccc2)c2ccccc23)cc1` (stereo not given), the Ratio in test [1] was determined as 0.59; in test [2], 0.75; in test [3], 2.41; in test [4], 2.3; in test [5], 0.76; in [6], 1.2. For the same molecule, the Ratio in [9] is listed as 1.73; in test [10], 0.58. Moreover, the result in test [7] was inactive. Further, the Activity in [8] is 9 mmHg.

For the molecule `c1ccc(SN2CCC3(CC2)OC(c2ccccc2)c2ccccc23)cc1` (stereo not given), the Ratio is 2.2 in [1]; 1.62 in [11]; 0.74 in test [12]; 1 in test [15]; 1.31 in test [16]; 0.94 in [17]. The Ratio in [3] is 1.83; in test [19] it was 1.49; in test [20], 1.2; in [21], 1.19; in test [4], 1.85; in [5], 2.5. Moreover, the Ratio in [22] is given as 1.69; in test [6], 0.97; in test [24], 0.86; in test [26], 1.43; in [9], 1.71; in test [27], 1.2. In test [10], the Ratio amounted to 1.2. The Activity in [13] is reported as 66 mmHg; in test [8], 44 mmHg. The result in test [14] was Active. In addition, the outcome in test [18], in test [23], in test [25], in [7] and in [28] was inactive.

Regarding `COc1ccc(SN2CCC3(CC2)OC(c2ccccc2)c2ccccc23)cc1` (stereo not given), the Ratio in test [1] is 1.4; in [3] it was 1.78; in test [4], 1.47; in [5] it was 0.97; in [6], 0.8; in [9], 1.47. In test [10], the Ratio stood at 0.84. Further, the Activity in [13] is 14 mmHg. Also, the result in test [7] was inactive.

Turning to `[O-][S+](c1ccccc1)N1CCC2(CC1)OC(c1ccccc1)c1ccccc12` (stereo not given), in test [29], the Activity is given as 22 mmHg. Further, the Ratio worked out at 0.81 in test [1]; 1.18 in test [2]; 2.2 in test [3]; 1.22 in [5]; 1 in [6]; 1.74 in test [9]. In addition, the Ratio in [10] was 0.68. Also, the outcome in test [7] was inactive.

For the molecule `N=C(N)NCCN1CCCCCCC1` [GUANETHIDINE], the Activity in test [30] came out at 34 mmHg.

`O=S(=O)(c1ccccc1)N1CCC2(CC1)OC(c1ccccc1)c1ccccc12` (stereo not given): in [13], the Activity came to 13 mmHg. Besides, the Ratio in [3] is on record as 0.7; in test [4], 0.79; in [6], 0.57; in test [9] it was 0.63. The result in test [7] was inactive.

For `NS(=O)(=O)c1cc2c(cc1Cl)N=CNS2(=O)=O` [CHLOROTHIAZIDE], the Ratio came to 2.2 in [3], 1.1 in test [6] and 1.6 in [9].

These data come from ChEMBL document CHEMBL3244070, “Spiro[isobenzofuran-1(3H),4'-piperidines]. 3. Diuretic and antihypertensive properties of compounds containing a sulfur attached to nitrogen” (1978).
